According to paper PMC11293336 (Cell Reports Medicine, 2024):

Test system: patients with recurrent high-grade glioma
Test: Dose-limiting toxicities and adverse events of oral terameprocol, GATOR trial
Format: in vivo, human
In short: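 Patients ≥18 y with recurrent supratentorial grade III–IV glioma took oral capsules once daily, days 1–5 every 28 days, fasted; an amended cohort took 6,000 mg/day with a meal within 30 min. 3+3 escalation over 1,200–6,000 mg/day. DLT window was the first 4 weeks: ANC <500/μL, platelets <25,000/μL, febrile neutropenia, hematologic toxicity preventing >80% of dose, grade 3–4 seizure/intracranial hemorrhage, grade 3 QTcF. AEs CTCAE-graded.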

[1] = DLT, 2,400 mg/day EXP (expanded dose cohort), N=4
[2] = DLT, 6,000 mg/day with meal, N=4
[3] = related to terameprocol, all cycles, N = 19

Which results are given for `COc1ccc(C[C@@H](C)[C@@H](C)Cc2ccc(OC)c(OC)c2)cc1OC` [terameprocol, meso-tetra-O-methyl nordihydroguaiaretic acid]?
% of patients with DLT per dose level (1,200 mg/day, N=3): 0%; % of patients with DLT per dose level (2,400 mg/day EXP (expanded dose cohort), N=4): 0%; % of patients with DLT per dose level (2,400 mg/day, N=3): 33%; % of patients with DLT per dose level (3,600 mg/day, N=3): 0%; % of patients with DLT per dose level (6,000 mg/day with meal, N=4): 0%; % of patients with DLT per dose level (6,000 mg/day, N=3): 0%; tolerability of oral terameprocol (1,200-6,000 mg/day, days 1–5 every 28 days): without major toxicities and generally well tolerated and safe and well tolerated; patients who experienced DLT (DL2fasted 2,400 mg/day cohort): 1/3; DLT (DL3fasted 3,600 mg/day, three patients): no DLTs; DLT (DL4fasted 6,000 mg/day, three patients): no DLTs; DLT (DL4fed 6,000 mg/day with food): No DLTs; <80% of expected terameprocol dose due to hematologic toxicity (DLT, 1,200 mg/day, N=3): 0; Febrile neutropenia (DLT, 1,200 mg/day, N=3): 0; Grade 3–4 non-hematologic toxicity (DLT, 1,200 mg/day, N=3): 0; Grade 3–4 seizure or intracranial hemorrhage (DLT, 1,200 mg/day, N=3): 0; Platelets <25,000/mm^3 (DLT, 1,200 mg/day, N=3): 0; <80% of expected terameprocol dose due to hematologic toxicity [1]: 0; Febrile neutropenia [1]: 0; Grade 3–4 non-hematologic toxicity [1]: 0; Grade 3–4 seizure or intracranial hemorrhage [1]: 0; Platelets <25,000/mm^3 [1]: 0; <80% of expected terameprocol dose due to hematologic toxicity (DLT, 2,400 mg/day, N=3): 0; Febrile neutropenia (DLT, 2,400 mg/day, N=3): 0; Grade 3–4 non-hematologic toxicity (DLT, 2,400 mg/day, N=3): 1; Grade 3–4 seizure or intracranial hemorrhage (DLT, 2,400 mg/day, N=3): 0; Platelets <25,000/mm^3 (DLT, 2,400 mg/day, N=3): 0; <80% of expected terameprocol dose due to hematologic toxicity (DLT, 3,600 mg/day, N=3): 0; Febrile neutropenia (DLT, 3,600 mg/day, N=3): 0; Grade 3–4 non-hematologic toxicity (DLT, 3,600 mg/day, N=3): 0; Grade 3–4 seizure or intracranial hemorrhage (DLT, 3,600 mg/day, N=3): 0; Platelets <25,000/mm^3 (DLT, 3,600 mg/day, N=3): 0; <80% of expected terameprocol dose due to hematologic toxicity [2]: 0; Febrile neutropenia [2]: 0; Grade 3–4 non-hematologic toxicity [2]: 0; Grade 3–4 seizure or intracranial hemorrhage [2]: 0; Platelets <25,000/mm^3 [2]: 0; <80% of expected terameprocol dose due to hematologic toxicity (DLT, 6,000 mg/day, N=3): 0; Febrile neutropenia (DLT, 6,000 mg/day, N=3): 0; Grade 3–4 non-hematologic toxicity (DLT, 6,000 mg/day, N=3): 0; Grade 3–4 seizure or intracranial hemorrhage (DLT, 6,000 mg/day, N=3): 0; Platelets <25,000/mm^3 (DLT, 6,000 mg/day, N=3): 0; patients off treatment due to toxicity (all dose levels): No patients; DLT (dose expansion at DL2fasted 2,400 mg/day, three additional patients): no additional DLTs; Alanine aminotransferase increased, Grade 1 [3]: 2 (10.5%) No. of patients (%); Alanine aminotransferase increased, Total [3]: 2 (10.5%) No. of patients (%); Anemia, Grade 1 [3]: 4 (21.1%) No. of patients (%); Anemia, Total [3]: 4 (21.1%) No. of patients (%); Anorexia, Grade 1 [3]: 2 (10.5%) No. of patients (%); Anorexia, Grade 2 [3]: 1 (5.3%) No. of patients (%); Anorexia, Total [3]: 3 (15.8%) No. of patients (%); Arthralgia, Grade 1 [3]: 1 (5.3%) No. of patients (%); Arthralgia, Total [3]: 1 (5.3%) No. of patients (%); Aspartate aminotransferase increased, Grade 1 [3]: 1 (5.3%) No. of patients (%); Aspartate aminotransferase increased, Total [3]: 1 (5.3%) No. of patients (%); Blood bilirubin increased, Grade 1 [3]: 1 (5.3%) No. of patients (%); Blood bilirubin increased, Total [3]: 1 (5.3%) No. of patients (%); Constipation, Grade 1 [3]: 1 (5.3%) No. of patients (%); Constipation, Total [3]: 1 (5.3%) No. of patients (%); Diarrhea, Grade 1 [3]: 2 (10.5%) No. of patients (%); Diarrhea, Total [3]: 2 (10.5%) No. of patients (%); Electrocardiogram QT corrected interval prolonged, Grade 3 [3]: 1 (5.3%) No. of patients (%); Electrocardiogram QT corrected interval prolonged, Total [3]: 1 (5.3%) No. of patients (%); Fatigue, Grade 1 [3]: 2 (10.5%) No. of patients (%); Fatigue, Grade 2 [3]: 2 (10.5%) No. of patients (%); Fatigue, Total [3]: 4 (21.1%) No. of patients (%); Fever, Grade 1 [3]: 1 (5.3%) No. of patients (%); Fever, Total [3]: 1 (5.3%) No. of patients (%); Gastrointestinal pain, Grade 1 [3]: 1 (5.3%) No. of patients (%); Gastrointestinal pain, Total [3]: 1 (5.3%) No. of patients (%); Hyperglycemia, Grade 1 [3]: 1(5.3%) No. of patients (%); Hyperglycemia, Total [3]: 1 (5.3%) No. of patients (%); Hyperkalemia, Grade 2 [3]: 1 (5.3%) No. of patients (%); Hyperkalemia, Total [3]: 1 (5.3%) No. of patients (%); Hypernatremia, Grade 1 [3]: 1 (5.3%) No. of patients (%); Hypernatremia, Total [3]: 1 (5.3%) No. of patients (%); Hypertension, Grade 1 [3]: 1 (5.3%) No. of patients (%); Hypertension, Total [3]: 1 (5.3%) No. of patients (%); Hypocalcemia, Grade 1 [3]: 1 (5.3%) No. of patients (%); Hypocalcemia, Total [3]: 1 (5.3%) No. of patients (%); Hypokalemia, Grade 1 [3]: 1 (5.3%) No. of patients (%); Hypomagnesemia, Grade 1 [3]: 3 (15.8%) No. of patients (%); Hypomagnesemia, Grade 2 [3]: 1 (5.3%) No. of patients (%); Hypomagnesemia, Total [3]: 4 (21.1%) No. of patients (%); Hyponatremia, Grade 1 [3]: 3 (15.8%) No. of patients (%); Hyponatremia, Total [3]: 3 (15.8%) No. of patients (%); Hypophosphatemia, Grade 1 [3]: 1 (5.3%) No. of patients (%); Hypophosphatemia, Total [3]: 1 (5.3%) No. of patients (%); Lymphocyte count decreased, Grade 2 [3]: 1 (5.3%) No. of patients (%); Lymphocyte count decreased, Grade 3 [3]: 1 (5.3%) No. of patients (%); Lymphocyte count decreased, Total [3]: 2 (10.5%) No. of patients (%); Mouth sores, Grade 1 [3]: 1 (5.3%) No. of patients (%); Mouth sores, Total [3]: 1 (5.3%) No. of patients (%); Muscle cramp, Grade 1 [3]: 1 (5.3%) No. of patients (%); Muscle cramp, Total [3]: 1 (5.3%) No. of patients (%); Muscle weakness lower limb, Grade 1 [3]: 1 (5.3%) No. of patients (%); Muscle weakness lower limb, Total [3]: 1 (5.3%) No. of patients (%); Nausea, Grade 1 [3]: 3 (15.8%) No. of patients (%); Nausea, Total [3]: 3 (15.8%) No. of patients (%); Platelet count decreased, Grade 1 [3]: 1 (5.3%) No. of patients (%); Platelet count decreased, Total [3]: 1 (5.3%) No. of patients (%); Rash, maculopapular, Grade 1 [3]: 1 (5.3%) No. of patients (%); Rash, maculopapular, Total [3]: 1 (5.3%) No. of patients (%); Vomiting, Grade 1 [3]: 2 (10.5%) No. of patients (%); Vomiting, Total [3]: 2 (10.5%) No. of patients (%); Weight loss, Grade 1 [3]: 1 (5.3%) No. of patients (%); Weight loss, Total [3]: 1 (5.3%) No. of patients (%)
